Reference: ChEMBL document CHEMBL5120861, “Short peptide pharmacophores developed from protein phosphatase-1 disrupting peptides (PDPs)” (Bioorg Med Chem, 2022)
The source made the active and inactive calls. The rule behind the calls is not given here. Where a SMILES comes first, the peptide text is derived from it. [ ]: non-standard residue; d: D form. NMeR = CN[C@@H](CCCNC(=N)N)C(=O)O; hArg = N=C(N)NCCCC[C@H](N)C(=O)O; β3hR = N=C(N)NCCC[C@H](N)CC(=O)O; Gly(cPr) = N[C@H](C(=O)O)C1CC1; Orn = NCCC[C@H](N)C(=O)O

Columns and labels:
[1] = (§1) Disruption of PP1 holoenzyme (unknown origin) interaction with protein inhibitor 2 assessed as increase in PP1 phosphatase activity by measuring increase in fluorescence using DiFMUP as substrate enzyme preincubated with I2 for ten mins followed by compound treatment for 20 mins followed by substrate addition by fluorescence based analysis; parameters: species or system Homo sapiens
[2] = species on record: Homo sapiens; test: Binding affinity to PP1 (unknown origin) assessed as change in entropy at compound to protein molar ratio of 1:1 by isothermal titration calorimetry assay
Procedure, shortened: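 PP1 dialyzed into 20 mM TrisCl pH 7.4, 200 mM NaCl, 1 mM TCEP, precipitate removed, 19.16 μM (0.72 mg/ml) in the cell. Compound 500 μM in last dialysis buffer, injected 1.8 μl every 2 min at 25°C. Data corrected for dilution heat and fitted for stoichiometry, Kd, ΔH, ΔS.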

[3] = Binding affinity to PP1 (unknown origin) assessed as binding to RVxF binding site of PP1 by competing with PDP incubated for 60 mins in presence of biotin-PDP2 by ALPHA assay; parameters: species or system Homo sapiens
Procedure, shortened: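 His-tagged PP1 200 nM with biotin-PDP2 67 nM in 50 mM TrisCl pH 7.5, 150 mM NaCl, 0.05% Tween 20, 1 mM MnCl2, 0.1% BSA; serial dilutions starting from 10 mM, 60 min rt; then streptavidin-donor and anti-His-acceptor beads at 5 μg/ml final, 90 min rt in dark; excitation 680 nm, emission 570 nm. Non-specific control used 22 nM GST(His-Biotin) instead.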

[4] = Binding affinity to PP1 (unknown origin) assessed as dissociation constant at compound to protein molar ratio of 1:1 by isothermal titration calorimetry assay; parameters: species or system Homo sapiens
Procedure, shortened: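 PP1 dialysed into 20 mM TrisCl pH 7.4, 200 mM NaCl, 1 mM TCEP; precipitate removed, protein concentrated to 19.16 μM (0.72 mg/ml) in cell. Peptide dissolved in final dialysis buffer (also the reference), 500 μM in syringe, 1.8 μl injections every 2 min at 25°C. Data corrected for dilution heat and fitted for Kd and stoichiometry.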

[5] = tested on: HeLa; test: Induction of calcium release in human HeLa cells and measured for 30 mins by fluorescent Ca2+-indicator dye Fluo-4 based fluorescence microscopy; assay type: functional, cell-based
Procedure, shortened: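 HeLa Kyoto cells in low-glucose DMEM, 10% FBS, seeded day before to ~80% confluency; loaded with 0.5 μM Fluo-4 in HEPES imaging buffer pH 7.4 (1.2 mM CaCl2) 30 min rt, washed; confocal imaging ex 488/em 516 nm, 2 min baseline, compound added, recorded 30 min; responder cells counted. Calcium-free variant: CaCl2 omitted, 250 μM EGTA.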

[6] = species on record: Homo sapiens; test: as §1, with “as substrate at 500 uM enzyme preincubated” for “as substrate enzyme preincubated”

Compound | Activity [6] | EC50 [1] | Activity [5] | further results
CC(C)[C@H](NC(=O)[C@H](CCCNC(=N)N)NC(=O)[C@@H](N)CCCCN)C(=O)N[C@@H](Cc1cnc[nH]1)C(=O)N[C@@H](Cc1ccccc1)C(N)=O |  | 600 nM |  | deltaS [2]: 3.94 cal/mol/deg; IC50 [3]: 124000 nM; Kd [4]: 2100 nM
N=C(N)NCCC[C@H](NC(=O)[C@@H](N)CCCCN)C(=O)N[C@H](C(=O)N[C@@H](Cc1c[nH]cn1)C(=O)N[C@@H](Cc1ccccc1)C(N)=O)C1CC1 (H-KR[Gly(cPr)]HF-NH2) |  | 2100 nM | Active | 
CC(C)[C@H](NC(=O)[C@H](CCCNC(=N)N)N(C)C(=O)[C@@H](N)CCCCN)C(=O)N[C@@H](Cc1cnc[nH]1)C(=O)N[C@@H](Cc1ccccc1)C(N)=O (H-K[NMeR]VHF-NH2) |  | 4700 nM | Active | 
CC(C)[C@H](NC(=O)[C@H](CCCCNC(=N)N)NC(=O)[C@@H](N)CCCCN)C(=O)N[C@@H](Cc1cnc[nH]1)C(=O)N[C@@H](Cc1ccccc1)C(N)=O (H-K[hArg]VHF-NH2) |  | 1700 nM |  | Activity ([5]; DDE = dose-dependent effect): Dde
CC(C)[C@H](NC(=O)[C@H](CCCNC(=N)N)NC(=O)[C@@H](N)CCCN)C(=O)N[C@@H](Cc1c[nH]cn1)C(=O)N[C@@H](Cc1ccccc1)C(N)=O (H-[Orn]RVHF-NH2) |  | 4100 nM | Active | 
CC(C)[C@H](NC(=O)[C@H](CCCNC(=N)N)NC(=O)C[C@@H](N)CCCNC(=N)N)C(=O)N[C@@H](Cc1cnc[nH]1)C(=O)N[C@@H](Cc1ccccc1)C(N)=O (H-[β3hR]RVHF-NH2) |  | 3200 nM | Active | 

The next lines start with results.

Activity [6] | Compound | EC50 [1] | Activity [5] | further results
Active | CC(C)[C@H](NC(=O)[C@@H](N)CCCNC(=N)N)C(=O)N[C@@H](CCC(=O)O)C(=O)N[C@@H](Cc1ccccc1)C(=O)O (H-RVEF-OH) |  |  | 
Active | CC(C)[C@H](NC(=O)[C@@H](N)CCCNC(=N)N)C(=O)NCC(=O)N[C@@H](Cc1ccccc1)C(=O)O (H-RVGF-OH) |  |  | 
Active | CC(C)[C@H](NC(=O)[C@@H](NC(=O)[C@@H](N)CCCNC(=N)N)C(C)C)C(=O)N[C@@H](Cc1ccccc1)C(=O)O (H-RVVF-OH) |  |  | 
Active | CC(C)[C@H](NC(=O)[C@@H](N)CCCNC(=N)N)C(=O)N[C@@H](Cc1ccc(O)cc1)C(=O)N[C@@H](Cc1ccccc1)C(=O)O (H-RVYF-OH) |  |  | 
